Results from different studies.
pIC50: −log10 of the molar value. ≈ marks a conversion by molar mass, not a printed value.

| SMILES | target or system | assay | test system | conditions | endpoint | value |
| --- | --- | --- | --- | --- | --- | --- |
| O=C(O)c1cn(C2CC2)c2cc(N3CCNCC3)c(F)cc2c1=O | Staphylococcus aureus | microbial killing | – | – | MBC | 19 µM (≈ 6.3 µg/mL) |
| COc1cccc(-c2nc3ccccc3n2Cc2ccccc2)c1 | Staphylococcus aureus | microbial growth, broth dilution | ATCC43300 MRSA | drug-resistant strain | MIC | 256 µg/mL (≈ 814 µM) |
| CCOC(=O)c1nnn(-c2cccc(NC(=O)Nc3ccc(Cl)c(Cl)c3)c2)c1C | Escherichia coli | microbial growth, broth dilution | ATCC25922 | – | MIC | > 64 µg/mL |
| Cn1cnc2nc(NCc3ccc(Cl)c(Cl)c3)[nH]c(=O)c21 | Lactobacillus acidophilus | microbial growth, agar dilution | – | 48 h | MIC | 8 µg/mL (≈ 24.7 µM) |
| COC(=O)c1cc(-c2cccc(NC(=O)Nc3ccc(C)cc3)c2)on1 | Escherichia coli | microbial growth, broth dilution | ATCC25922 | – | MIC | > 64 µg/mL |
| OCC(CCn1cnc2c(Cl)ncnc21)COCc1ccccc1 (stereo not drawn) | Severe acute respiratory syndrome coronavirus | plaque formation, inhibitor | Vero C1008 | – | pIC50 | < 3.52 |
| COC(=O)c1cc(-c2cccc(NC(=S)Nc3ccc(OC)cc3)c2)on1 | Escherichia coli | microbial growth, broth dilution | ATCC25922 | – | MIC | > 64 µg/mL |
| Cc1ccc2nc(-c3ccc([N+](=O)[O-])cc3)n(Cc3ccccc3Cl)c2c1 | Staphylococcus aureus | microbial growth, broth dilution | ATCC43300 MRSA | drug-resistant strain | MIC | 64 µg/mL (≈ 169 µM) |
| O=C(NCCc1c[nH]c2ccccc12)C(=O)c1cn(Cc2ccc(Cl)cc2)c2ccc(Br)cc12 | C4-2 | cell growth or viability, MTT | – | – | pIC50 | < 4.00 |
| OCC(CO)CCn1cnc2c(Cl)ncnc21 | Severe acute respiratory syndrome coronavirus | plaque formation, inhibitor | Vero C1008 | – | pIC50 | < 3.52 |
| Cc1ccc2nc(-c3ccc([N+](=O)[O-])cc3)n(Cc3ccccc3)c2c1 | Staphylococcus aureus | microbial growth, broth dilution | ATCC43300 MRSA | drug-resistant strain | MIC | 16 µg/mL (≈ 46.6 µM) |
| CCCCCCNC(=S)Nc1cccc(-c2cc(C(=O)OC)no2)c1 | Escherichia coli | microbial growth, broth dilution | ATCC25922 | – | MIC | > 64 µg/mL |
| COc1ncnc2c1ncn2[C@@H]1O[C@H](CO)[C@@H](O)[C@H]1O | Severe acute respiratory syndrome coronavirus | plaque formation, inhibitor | Vero C1008 | – | pIC50 | < 3.52 |
| C[C@]12CCC(=O)C(O)=C1CC[C@@H]1[C@@H]2CC[C@]2(C)C(=O)CC[C@@H]12 | HN-6 | cell growth or viability | – | 72 h | pIC50 | < 4.70 |
| CN(C)c1ccc(-c2nc3ccccc3[nH]2)cc1 | Staphylococcus aureus | microbial growth, broth dilution | ATCC43300 MRSA | drug-resistant strain | MIC | 128 µg/mL (≈ 539 µM) |
| COC(=O)c1cc(-c2cccc(NC(=O)Nc3ccccc3)c2)on1 | Escherichia coli | microbial growth, broth dilution | ATCC25922 | – | MIC | > 64 µg/mL |
| O=C(NCCc1c[nH]c2ccccc12)C(=O)c1cn(Cc2ccc(Cl)cc2)c2ccccc12 | C4-2 | cell growth or viability, MTT | – | – | pIC50 | < 4.00 |
| Cc1ccc2nc(-c3ccccc3Cl)[nH]c2c1 | Staphylococcus aureus | microbial growth, broth dilution | ATCC43300 MRSA | drug-resistant strain | MIC | 256 µg/mL (≈ 1050 µM) |
| Nc1nc(Cl)c2ncn([C@@H]3O[C@H](CO)[C@@H](O)[C@H]3O)c2n1 | Severe acute respiratory syndrome coronavirus | plaque formation, inhibitor | Vero C1008 | – | pIC50 | < 3.52 |
| COC(=O)c1cc(-c2cccc(NC(=S)Nc3ccc([N+](=O)[O-])cc3)c2)on1 | Escherichia coli | microbial growth, broth dilution | ATCC25922 | – | MIC | > 64 µg/mL |
| COc1ccc(-c2nc3ccccc3[nH]2)cc1O | Staphylococcus aureus | microbial growth, broth dilution | ATCC43300 MRSA | drug-resistant strain | MIC | 256 µg/mL (≈ 1070 µM) |
| c1cc2c(ccc3c4c([nH]c32)CCCC4)cn1 | MDA-MB-468 | cell growth or viability, MTT | – | – | pIC50 | 5.10 |
| c1ccc2[nH]c(-c3ccc4c(c3)OCO4)nc2c1 | Staphylococcus aureus | microbial growth, broth dilution | ATCC43300 MRSA | drug-resistant strain | MIC | 256 µg/mL (≈ 1070 µM) |
| COC(=O)c1cc(-c2cccc(NC(=O)Nc3ccc(OC)cc3)c2)on1 | Escherichia coli | microbial growth, broth dilution | ATCC25922 | – | MIC | > 64 µg/mL |
| Nc1ncnc2c([C@@H]3N[C@H](CO)[C@@H](O)[C@H]3O)c[nH]c12 | Severe acute respiratory syndrome coronavirus | viral replication, inhibitor | Vero 76 | 3 µM | inhibition | 0% |
| c1ccc2[nH]c(-c3ccncc3)nc2c1 | Staphylococcus aureus | microbial growth, broth dilution | ATCC43300 MRSA | drug-resistant strain | MIC | 256 µg/mL (≈ 1310 µM) |
| COC(=O)c1cc(-c2cccc(NC(=O)Nc3ccc(Cl)c(Cl)c3)c2)on1 | Escherichia coli | microbial growth, broth dilution | ATCC25922 | – | MIC | > 64 µg/mL |
